Source: ChEMBL document CHEMBL1148700, “Synthesis and identification of [1,2,4]thiadiazole derivatives as a new series of potent and orally active dual agonists of peroxisome proliferator-activated receptors alpha and delta” (J Med Chem, 2007)
Values joined by “and” are separate entries in the source; they are usually repeats but may differ in a detail not shown here. Equal values may be shown once. Active and inactive are the calls of the source. No cut-off for these calls is given here.

How the values were obtained:
[1] = molecular target: T1, Peroxisome proliferator-activated receptor alpha (Homo sapiens) (UniProt Q07869); experiment: Agonist activity at PPARalpha expressed in HEK293 cells by measuring Gal4 luciferase reporter activity relative to (S)-2- {2-[1-Ethyl-3-(4-trifluoromethoxyphenyl)ureido] indan-5-ylsulfanyl}-2- methylpropionic acid; assay type: functional, cell-based
T1 sequence (whole entry): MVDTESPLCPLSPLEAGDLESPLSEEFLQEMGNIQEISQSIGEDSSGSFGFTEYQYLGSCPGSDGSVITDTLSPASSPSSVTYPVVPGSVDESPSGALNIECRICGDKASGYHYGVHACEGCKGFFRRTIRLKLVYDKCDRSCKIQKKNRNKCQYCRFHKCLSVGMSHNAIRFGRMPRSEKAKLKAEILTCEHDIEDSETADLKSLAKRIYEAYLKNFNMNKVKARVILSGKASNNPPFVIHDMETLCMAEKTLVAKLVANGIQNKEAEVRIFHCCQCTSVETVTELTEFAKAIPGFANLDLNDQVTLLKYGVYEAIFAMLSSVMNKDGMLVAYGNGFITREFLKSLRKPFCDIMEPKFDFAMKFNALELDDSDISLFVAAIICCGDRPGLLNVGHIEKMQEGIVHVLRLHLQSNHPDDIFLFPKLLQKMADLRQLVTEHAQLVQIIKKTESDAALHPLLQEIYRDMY
Outline: (§1)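 HEK293 cells grown in DMEM/F-12 with 10% FBS and glutamine, cotransfected with a PPARα ligand-binding domain-Gal4 chimera and a Gal4-luciferase reporter. Next day switched to 5% charcoal-treated FBS medium, replated after 6 h at 50 000 cells/well, and cultured overnight. Compound or vehicle (0.1% DMSO) added for 24 h at 37 °C. Luciferase read by Steady-Glo; percent efficacy given relative to a reference PPARα agonist.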

[2] = molecular target: Liver X receptor (Homo sapiens) (UniProt Q13133+P55055); experiment: Effect on LXR; assay type: protein assay
Rattus norvegicus [3] = experiment: Decrease in serum LDL-C levels in hypercholesterolemic Sprague-Dawley rat at 0.1 to 3 mg/kg/day, po after 8 days; assay type: functional, organism-based
Outline: (§2)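 Male Sprague-Dawley rats (275-325 g) were fed a high-cholesterol atherogenic diet for 6 days before and throughout treatment; lean controls got normal chow plus vehicle. Drug in 0.5% Methocel was given orally at 10 mL/kg once daily for 8 days. On day 9, retro-orbital blood was taken under CO2/O2 anesthesia and serum lipids measured on a COBAS analyzer. n = 8/group; one-way ANOVA with Dunnett's test.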

[4] = molecular target: T2, Peroxisome proliferator-activated receptor gamma (Homo sapiens, UniProt P37231); experiment: Agonist activity at PPARgamma expressed in HEK293 cells by measuring Gal4 luciferase reporter activity; assay type: functional, cell-based
T2 sequence (P37231 whole entry): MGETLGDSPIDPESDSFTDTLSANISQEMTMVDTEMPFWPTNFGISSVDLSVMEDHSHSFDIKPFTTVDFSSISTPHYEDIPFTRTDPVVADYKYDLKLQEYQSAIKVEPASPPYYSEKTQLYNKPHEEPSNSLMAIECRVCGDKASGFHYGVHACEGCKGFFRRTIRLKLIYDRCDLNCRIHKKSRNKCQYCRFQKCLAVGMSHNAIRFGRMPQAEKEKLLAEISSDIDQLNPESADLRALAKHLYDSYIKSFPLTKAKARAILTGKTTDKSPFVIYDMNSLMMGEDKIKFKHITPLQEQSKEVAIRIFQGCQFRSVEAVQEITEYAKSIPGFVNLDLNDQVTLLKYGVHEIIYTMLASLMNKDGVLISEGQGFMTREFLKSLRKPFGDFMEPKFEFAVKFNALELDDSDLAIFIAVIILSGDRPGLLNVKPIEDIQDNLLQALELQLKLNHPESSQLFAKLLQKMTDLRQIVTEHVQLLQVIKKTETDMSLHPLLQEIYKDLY

[5] = molecular target: T3, Bile acid receptor (Homo sapiens) (UniProt Q96RI1); experiment: Effect on FXR
T3 sequence (whole entry): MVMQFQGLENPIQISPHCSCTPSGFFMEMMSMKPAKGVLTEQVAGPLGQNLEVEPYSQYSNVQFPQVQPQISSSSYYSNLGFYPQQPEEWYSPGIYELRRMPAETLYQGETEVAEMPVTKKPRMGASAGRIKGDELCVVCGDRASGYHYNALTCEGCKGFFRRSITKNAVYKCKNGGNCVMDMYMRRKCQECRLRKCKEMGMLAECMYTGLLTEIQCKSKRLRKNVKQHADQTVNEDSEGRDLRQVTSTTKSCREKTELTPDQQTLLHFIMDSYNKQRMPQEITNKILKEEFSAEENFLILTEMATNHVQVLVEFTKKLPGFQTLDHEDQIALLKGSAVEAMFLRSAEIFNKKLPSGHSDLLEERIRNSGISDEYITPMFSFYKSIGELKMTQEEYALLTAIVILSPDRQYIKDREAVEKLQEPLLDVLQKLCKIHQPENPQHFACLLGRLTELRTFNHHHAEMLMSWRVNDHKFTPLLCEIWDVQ

[6] = molecular target: Retinoid X receptor (Homo sapiens) (UniProt P28702+P48443+P19793); experiment: Effect on RXR; assay type: protein assay
Sequence of Retinoid X receptor (Homo sapiens) (P19793 whole entry, looked up): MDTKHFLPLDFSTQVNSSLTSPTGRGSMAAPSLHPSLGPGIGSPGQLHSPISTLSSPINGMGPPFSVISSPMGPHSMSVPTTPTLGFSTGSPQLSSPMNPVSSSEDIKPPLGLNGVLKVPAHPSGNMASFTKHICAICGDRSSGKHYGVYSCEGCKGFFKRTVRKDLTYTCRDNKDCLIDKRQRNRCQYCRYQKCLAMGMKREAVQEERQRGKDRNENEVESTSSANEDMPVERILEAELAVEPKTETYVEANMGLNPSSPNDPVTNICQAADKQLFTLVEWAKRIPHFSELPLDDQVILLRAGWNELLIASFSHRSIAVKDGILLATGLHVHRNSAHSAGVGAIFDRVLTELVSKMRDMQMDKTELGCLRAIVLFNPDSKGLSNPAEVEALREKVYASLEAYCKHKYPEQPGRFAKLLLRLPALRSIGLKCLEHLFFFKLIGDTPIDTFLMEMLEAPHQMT
Sequence of Retinoid X receptor (Homo sapiens) (P28702 whole entry, looked up): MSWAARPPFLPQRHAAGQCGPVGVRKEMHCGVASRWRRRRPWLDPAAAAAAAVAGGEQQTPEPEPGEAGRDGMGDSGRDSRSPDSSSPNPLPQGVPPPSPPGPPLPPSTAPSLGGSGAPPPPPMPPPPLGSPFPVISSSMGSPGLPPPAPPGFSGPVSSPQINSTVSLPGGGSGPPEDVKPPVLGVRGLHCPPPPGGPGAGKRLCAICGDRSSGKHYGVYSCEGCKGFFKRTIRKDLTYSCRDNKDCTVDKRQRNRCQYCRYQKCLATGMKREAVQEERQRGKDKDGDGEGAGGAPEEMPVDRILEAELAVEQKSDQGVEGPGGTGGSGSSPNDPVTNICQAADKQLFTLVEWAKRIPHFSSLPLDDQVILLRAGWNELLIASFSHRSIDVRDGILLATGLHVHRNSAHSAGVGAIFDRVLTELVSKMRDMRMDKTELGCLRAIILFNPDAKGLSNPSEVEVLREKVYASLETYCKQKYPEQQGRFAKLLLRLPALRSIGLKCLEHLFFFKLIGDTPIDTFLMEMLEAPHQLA
Sequence of Retinoid X receptor (Homo sapiens) (P48443 whole entry, looked up): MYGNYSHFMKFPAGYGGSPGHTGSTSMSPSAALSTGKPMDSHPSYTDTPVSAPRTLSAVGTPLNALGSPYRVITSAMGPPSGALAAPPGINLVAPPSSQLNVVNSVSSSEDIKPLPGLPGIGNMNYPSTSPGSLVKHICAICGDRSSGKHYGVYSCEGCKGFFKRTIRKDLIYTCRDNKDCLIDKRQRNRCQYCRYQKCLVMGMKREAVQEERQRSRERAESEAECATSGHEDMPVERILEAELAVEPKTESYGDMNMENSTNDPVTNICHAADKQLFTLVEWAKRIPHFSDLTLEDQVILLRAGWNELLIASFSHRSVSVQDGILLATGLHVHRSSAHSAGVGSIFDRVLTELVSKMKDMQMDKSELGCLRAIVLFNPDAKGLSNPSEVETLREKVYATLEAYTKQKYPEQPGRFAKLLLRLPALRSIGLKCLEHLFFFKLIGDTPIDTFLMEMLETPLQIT

[7] = molecular target: Retinoic acid receptor (Homo sapiens) (UniProt P13631+P10826+P10276); experiment: Effect on RAR; assay type: protein assay
Sequence of Retinoic acid receptor (Homo sapiens) (P10276 whole entry, looked up): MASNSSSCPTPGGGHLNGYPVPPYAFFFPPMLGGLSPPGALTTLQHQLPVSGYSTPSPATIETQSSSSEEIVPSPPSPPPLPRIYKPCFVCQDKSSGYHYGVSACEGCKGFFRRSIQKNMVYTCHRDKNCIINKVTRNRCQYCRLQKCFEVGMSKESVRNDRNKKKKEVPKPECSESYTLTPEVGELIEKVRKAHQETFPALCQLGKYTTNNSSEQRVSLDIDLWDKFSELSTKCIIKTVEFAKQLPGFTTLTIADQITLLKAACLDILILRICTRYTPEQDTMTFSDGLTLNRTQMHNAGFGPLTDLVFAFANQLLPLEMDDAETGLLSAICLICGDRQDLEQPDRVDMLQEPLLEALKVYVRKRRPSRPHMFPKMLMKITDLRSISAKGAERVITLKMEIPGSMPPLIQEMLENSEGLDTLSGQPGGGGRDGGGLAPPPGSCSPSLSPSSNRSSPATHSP
Sequence of Retinoic acid receptor (Homo sapiens) (P10826 whole entry, looked up): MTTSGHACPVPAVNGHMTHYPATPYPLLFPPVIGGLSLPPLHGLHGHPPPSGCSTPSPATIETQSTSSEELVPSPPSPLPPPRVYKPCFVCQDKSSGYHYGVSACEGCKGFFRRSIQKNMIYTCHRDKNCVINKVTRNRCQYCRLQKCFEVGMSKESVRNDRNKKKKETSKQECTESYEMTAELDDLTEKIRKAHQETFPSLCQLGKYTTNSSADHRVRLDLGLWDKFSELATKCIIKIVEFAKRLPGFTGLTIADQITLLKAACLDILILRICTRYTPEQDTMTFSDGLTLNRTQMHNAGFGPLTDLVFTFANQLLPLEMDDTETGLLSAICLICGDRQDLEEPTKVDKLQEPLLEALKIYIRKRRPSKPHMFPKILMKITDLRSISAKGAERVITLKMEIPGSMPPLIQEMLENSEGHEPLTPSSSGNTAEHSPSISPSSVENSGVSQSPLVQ
Sequence of Retinoic acid receptor (Homo sapiens) (P13631 whole entry, looked up): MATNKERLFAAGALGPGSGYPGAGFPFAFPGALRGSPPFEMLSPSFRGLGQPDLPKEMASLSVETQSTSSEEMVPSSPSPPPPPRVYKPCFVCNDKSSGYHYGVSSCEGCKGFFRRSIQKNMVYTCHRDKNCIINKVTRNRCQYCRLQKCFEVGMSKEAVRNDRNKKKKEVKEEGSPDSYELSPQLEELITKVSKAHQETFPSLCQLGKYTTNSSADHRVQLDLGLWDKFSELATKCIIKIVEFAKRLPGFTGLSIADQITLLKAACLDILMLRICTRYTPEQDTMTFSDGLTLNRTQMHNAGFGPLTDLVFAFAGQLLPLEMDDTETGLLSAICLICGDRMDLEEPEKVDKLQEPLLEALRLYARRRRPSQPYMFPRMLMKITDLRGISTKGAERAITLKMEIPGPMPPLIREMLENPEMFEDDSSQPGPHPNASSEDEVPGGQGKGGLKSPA

[8] = Cmax in rat at 3 mg/kg, po; assay type: ADME, organism-based; design: dose 3 mg/kg, route oral; settings: in vivo
Outline: (§3)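 Heparinized orbital-sinus blood was collected; plasma was precipitated with acetonitrile plus internal standard and quantified by LC-MS-MS using calibration standards prepared in plasma.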

[9] = Tmax in rat at 3 mg/kg, po; assay type: ADME, organism-based; design: dose 3 mg/kg, route oral; settings: in vivo; outline: as §3
[10] = AUC in rat at 3 mg/kg; assay type: ADME, organism-based; design: dose 3 mg/kg; settings: plasma
[11] = Half life in rat at 3 mg/kg; assay type: ADME, organism-based; design: dose 3 mg/kg; settings: in vivo
Outline: (§4)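 Rats given 3 mg/kg; IV formulation was a solution in 10% w/v Solutol in 5% dextrose in water (D5W). Blood was drawn by orbital sinus puncture into heparinized tubes. Plasma was protein-precipitated with acetonitrile containing internal standard, centrifuged at 5000g for 3 min and analysed by LC-MS-MS against plasma calibration standards.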

[12] = Clearance in rat at 3 mg/kg; assay type: ADME, organism-based; design: dose 3 mg/kg; settings: in vivo; outline: as §4
[13] = Bioavailability in rat at 3 mg/kg, po; assay type: ADME, organism-based; settings: in vivo; outline: as §3
Rattus norvegicus [14] = experiment: Increase in serum HDL-C levels in hypercholesterolemic Sprague-Dawley rat at 0.1 to 3 mg/kg/day, po after 8 days; assay type: functional, organism-based; outline: as §2
Mus musculus [15] = experiment: Effect on lipid homeostasis in human apoA1 transgenic mouse assessed as increase in HDL-C levels at 3 mg/kg, po after 7 days; assay type: functional
Outline: (§5)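 Male human apoA1 transgenic mice were given 3 mg/kg orally as a 0.5% methylcellulose suspension for 7 days. Serum HDL-C, triglyceride and free fatty acids were sampled under fed conditions and measured on a COBAS Mira Plus analyzer. n = 8/group; one-way ANOVA with Dunnett's test vs vehicle control.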

Mus musculus [16] = experiment: Effect on lipid homeostasis in human apoA1 transgenic mouse assessed as decrease in triglyceride level at 3 mg/kg, po after 7 days; assay type: functional; design: scale not given: the % may be the effect or the level left; outline: as §5
Mus musculus [17] = experiment: Effect on lipid homeostasis in human apoA1 transgenic mouse assessed as decrease in free fatty acid levels at 3 mg/kg, po after 7 days; assay type: functional; design: scale not given: the % may be the effect or the level left; outline: as §5
Mus musculus [18] = experiment: Effect on lipid homeostasis in C57BL/6J Lepob mouse assessed as decrease in serum triglyceride levels at 1 mg/kg, po after 11 days; assay type: functional; design: scale not given: the % may be the effect or the level left
Outline: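 Seven-week-old female ob/ob (C57BL/6J-Lepob) mice were dosed orally with a 0.5% methylcellulose suspension for 11 days. Serum TG, glucose and FFA were taken under fed conditions and measured on a COBAS Mira Plus analyzer, and liver was weighed. Mean ± SEM, n = 8; one-way ANOVA with Dunnett's test vs vehicle.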

[19] = molecular target: T4, Peroxisome proliferator-activated receptor alpha (Mus musculus, UniProt P23204); experiment: Efficacy on PPARalpha in mouse by HD assay
T4 sequence (P23204 whole entry): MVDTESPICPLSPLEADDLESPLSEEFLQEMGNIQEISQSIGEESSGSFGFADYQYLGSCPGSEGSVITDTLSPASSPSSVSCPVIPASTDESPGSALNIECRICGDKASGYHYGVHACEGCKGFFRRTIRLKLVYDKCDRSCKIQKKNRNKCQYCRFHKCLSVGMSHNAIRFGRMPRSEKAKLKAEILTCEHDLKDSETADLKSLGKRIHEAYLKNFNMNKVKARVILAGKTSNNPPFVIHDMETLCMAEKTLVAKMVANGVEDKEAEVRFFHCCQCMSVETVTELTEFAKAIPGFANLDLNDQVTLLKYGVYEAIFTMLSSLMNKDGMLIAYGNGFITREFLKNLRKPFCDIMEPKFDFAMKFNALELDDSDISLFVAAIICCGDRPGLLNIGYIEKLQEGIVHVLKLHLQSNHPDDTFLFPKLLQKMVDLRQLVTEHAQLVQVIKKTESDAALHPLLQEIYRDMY

[20] = molecular target: T5, Peroxisome proliferator-activated receptor alpha (Homo sapiens, UniProt Q07869); experiment: Agonist activity at PPARalpha expressed in HEK293 cells by measuring Gal4 luciferase reporter activity; assay type: functional, cell-based; outline: as §1
T5 sequence (Q07869 whole entry): T1 sequence (whole entry)

[21] = molecular target: T6, Peroxisome proliferator-activated receptor delta (Homo sapiens, UniProt Q03181); experiment: Agonist activity at PPARdelta expressed in HEK293 cells by measuring Gal4 luciferase reporter activity; assay type: functional, cell-based
T6 sequence (Q03181 whole entry): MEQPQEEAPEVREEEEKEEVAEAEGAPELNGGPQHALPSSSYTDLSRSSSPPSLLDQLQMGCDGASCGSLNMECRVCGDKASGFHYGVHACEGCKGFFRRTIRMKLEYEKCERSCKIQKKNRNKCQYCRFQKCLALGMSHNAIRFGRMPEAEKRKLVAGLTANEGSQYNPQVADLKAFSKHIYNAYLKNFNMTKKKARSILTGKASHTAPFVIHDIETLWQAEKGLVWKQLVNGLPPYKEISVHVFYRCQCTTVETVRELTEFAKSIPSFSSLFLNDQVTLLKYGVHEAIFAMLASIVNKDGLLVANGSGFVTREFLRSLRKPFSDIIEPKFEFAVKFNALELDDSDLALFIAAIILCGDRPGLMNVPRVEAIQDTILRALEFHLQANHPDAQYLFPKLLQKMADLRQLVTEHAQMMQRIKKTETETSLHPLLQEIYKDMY

Homo sapiens = species: Homo sapiens; experiment: Selectivity for PPARdelta over PPARalpha

Structure (SMILES): Cc1cc(SCc2nc(-c3ccc(C(C)(C)C)cc3)ns2)ccc1OC(C)(C)C(=O)O
- Activity [1]: 64%

Structure (SMILES): Cc1cc(SCc2nc(-c3ccc(OC(F)(F)F)cc3)ns2)ccc1OC(C)(C)C(=O)O
- Activity [2]: inactive
- Activity [1]: 44%
- Activity (Rattus norvegicus [3]): Active
- EC50 [4]: > 3000 nM
- Activity [5]: inactive
- Activity [6]: inactive
- Activity [7]: inactive
- Cmax [8]: 6680 ng/mL
- Tmax [9]: 0.8 h
- AUC [10]: 22000 ng·h/mL
- half-life [11]: 5.3 h
- clearance [12]: 2.2 mL/min/kg
- bioavailability [13]: 96%
- Activity (Rattus norvegicus [14]): Active
- Activity (Mus musculus [15]): 74%
- Activity (Mus musculus [16]): 85%
- Activity (Mus musculus [17]): 31%
- Activity (Mus musculus [18]): 80% and 98.9 mg/dl
- EC50 [19]: 127 nM

Structure (SMILES): Cc1cc(SCc2nsc(-c3ccc(C(F)(F)F)cc3)n2)ccc1OC(C)(C)C(=O)O
- Activity [1]: 38%

Structure (SMILES): Cc1cc(SCc2nc(-c3ccc(C(F)(F)F)cc3)ns2)ccc1OC(C)(C)C(=O)O
- EC50 [20]: 79 nM
- Activity [1]: 51%
- EC50 [21]: 6 nM

Structure (SMILES): Cc1cc(OCc2nc(-c3ccc(OC(F)(F)F)cc3)ns2)ccc1OC(C)(C)C(=O)O
- Activity [1]: 80%
- EC50 [21]: 12 nM

Structure (SMILES): Cc1cc(OCc2nc(-c3ccc(C(F)(F)F)cc3)ns2)ccc1OC(C)(C)C(=O)O
- Activity [1]: 71%

Structure (SMILES): Cc1cc(SCc2nc(-c3ccc(C(F)(F)F)cc3)ns2)ccc1OCC(=O)O
- Activity [1]: 42%
- EC50 [4]: > 3000 nM
- Selectivity ratio (Homo sapiens): 47

Structure (SMILES): Cc1cc(SCc2nsc(-c3ccc(OC(F)(F)F)cc3)n2)ccc1OC(C)(C)C(=O)O
- Activity [1]: 47%
- EC50 [4]: > 3000 nM

Structure (SMILES): Cc1cc(SCc2nc(-c3ccc(OC(F)(F)F)cc3)ns2)ccc1OC1(C(=O)O)CCCC1
- Activity [1]: 31%

Structure (SMILES): Cc1cc(SCc2nc(-c3ccc(Cl)cc3)ns2)ccc1OC(C)(C)C(=O)O
- Activity [1]: 38%
